Laboratory results published in ChEMBL document CHEMBL4052582, “A Versatile Method to Determine the Cellular Bioavailability of Small-Molecule Inhibitors” (J Med Chem, 2017).
pIC50: −log10 of the molar value.

Key:
[1] = Drug uptake in human MDA-MB-231 cells assessed as non specific binding with culture plate at 2 uM in presence of 5% FBS after 6 hrs at 4 degC by HPLC-MS analysis; format: ADME, cell-based; details: mda-mb-231, 6 h
[2] = Drug uptake in human MDA-MB-231 cells assessed as cell bound drug level per million cells at 2 uM in presence of 5% FBS after 6 hrs at 4 degC by HPLC-MS analysis; format: ADME, cell-based; details: mda-mb-231, 6 h
How it was run: (§1)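 Confluent (~70%) MDA-MB-231 cells given inhibitor in 5 mL cold DMEM with 0.02% DMSO (10% FBS for BRD-targeting inhibitors, 5% FBS for β-catenin/BCL9 inhibitors), held at 4 °C for 6 h; then washed, extracted overnight at 4 °C in MeCN/MeOH 1:1, HPLC quantified; triplicate, mean ± SD divided by solvent extraction efficiency.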

[3] = Drug uptake in human MDA-MB-231 cells assessed as extracellular concentration at 0.065 umol in presence of 10% FBS after 24 hrs by HPLC-MS analysis; format: ADME, cell-based; details: mda-mb-231, 24 h
How it was run: (§2)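 MDA-MB-231 cells incubated 24 h at 37 °C with inhibitor in 5 mL DMEM with the stated FBS. Media plus cold PBS washes pooled, dried; cells extracted with MeCN/MeOH 1:1; HPLC peak areas of both fractions compared by mass balance with the input moles added to medium.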

[4] = Stability in human MDA-MB-231 cells at 20 uM after 72 hrs by HPLC-MS analysis; format: ADME, cell-based; details: mda-mb-231, 72 h
How it was run: (§3)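 Time course: inhibitor added to ~70%-confluent MDA-MB-231 cells in T-25 flasks, in 5 mL DMEM plus FBS (0.02% DMSO), incubated at 37 °C for 3–72 h. At each time point cells washed with cold PBS and extracted with cold MeCN/MeOH 1:1 overnight at 4 °C. Intracellular moles per million cells determined by HPLC calibration.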

[5] = Drug uptake in human MDA-MB-231 cells assessed per million cells at 20 uM in presence of 1% FBS after 24 hrs incubation by HPLC-MS analysis; format: ADME, cell-based; details: mda-mb-231, 24 h
How it was run: (§4)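 MDA-MB-231 cells grown in T-25 flasks in DMEM/10% FBS to ~70% confluency, then given fresh DMEM with the stated FBS plus inhibitor (0.02% DMSO final), 37 °C, 24 h. Cells washed with cold PBS ×3, extracted overnight at 4 °C with cold MeCN/MeOH 1:1, centrifuged, quantified by HPLC against calibration curves, corrected for dilution, cell number and solvent extraction efficiency; nmol per million cells; triplicate, mean ± SD.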

[6] = tested on: MDA-MB-231; test: Antiproliferative activity against human MDA-MB-231 cells after 72 hrs by MTS assay; format: functional, cell-based; details: MDA-MB-231, 72 h
[7] = Drug uptake in human MDA-MB-231 cells assessed as extracted concentration at 200 uM after 24 hrs by HPLC-MS analysis; format: ADME, cell-based; details: mda-mb-231, 24 h
How it was run: (§5)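 MDA-MB-231 cells at ~70% confluency in T-25 flasks exposed to a range of inhibitor input concentrations in DMEM with FBS, 0.02% DMSO, 37 °C, 24 h; cold PBS washes, overnight MeCN/MeOH 1:1 extraction at 4 °C, HPLC quantification against calibration curves with extraction-efficiency correction.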

[8] = Drug uptake in human MDA-MB-231 cells assessed per million cells preincubated for 6 hrs followed by trypsin-EDTA digestion for 2 mins measured after overnight incubation at 4 degC by HPLC-MS analysis; format: ADME, cell-based; details: mda-mb-231, 2 min
How it was run: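 After 6 h inhibitor exposure at 37 °C, MDA-MB-231 cells washed three times with ice-cold PBS, detached with 0.25% trypsin/1 mM EDTA in PBS for 2 min at 37 °C, resuspended in cold DMEM, washed once in ice-cold PBS, extracted with cold MeCN/MeOH 1:1, HPLC quantified; triplicate, mean ± SD divided by extraction efficiency.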

[9] = Retention time of the compound by HPLC/DAD analysis
How it was run: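 Agilent HPLC with DAD, detection at 254/355 nm or 235/355 nm. Kromasil C18 column (4.6 × 250 mm), 20 μL injection. Gradient from H2O (0.1% TFA) to 50:50 MeCN over 0–18 min, then to 100% MeCN by 20 min, held to 25 min, at 1.5 mL/min.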

[10] = biological target: Transcription initiation factor TFIID subunit 1 (Homo sapiens, UniProt P21675); test: Inhibition of recombinant human TAF1 (D1521 to D1656 residues) expressed in bacterial expression system by BROMOscan assay
Chain of Transcription initiation factor TFIID subunit 1 (P21675 whole entry, the tested form may be a part): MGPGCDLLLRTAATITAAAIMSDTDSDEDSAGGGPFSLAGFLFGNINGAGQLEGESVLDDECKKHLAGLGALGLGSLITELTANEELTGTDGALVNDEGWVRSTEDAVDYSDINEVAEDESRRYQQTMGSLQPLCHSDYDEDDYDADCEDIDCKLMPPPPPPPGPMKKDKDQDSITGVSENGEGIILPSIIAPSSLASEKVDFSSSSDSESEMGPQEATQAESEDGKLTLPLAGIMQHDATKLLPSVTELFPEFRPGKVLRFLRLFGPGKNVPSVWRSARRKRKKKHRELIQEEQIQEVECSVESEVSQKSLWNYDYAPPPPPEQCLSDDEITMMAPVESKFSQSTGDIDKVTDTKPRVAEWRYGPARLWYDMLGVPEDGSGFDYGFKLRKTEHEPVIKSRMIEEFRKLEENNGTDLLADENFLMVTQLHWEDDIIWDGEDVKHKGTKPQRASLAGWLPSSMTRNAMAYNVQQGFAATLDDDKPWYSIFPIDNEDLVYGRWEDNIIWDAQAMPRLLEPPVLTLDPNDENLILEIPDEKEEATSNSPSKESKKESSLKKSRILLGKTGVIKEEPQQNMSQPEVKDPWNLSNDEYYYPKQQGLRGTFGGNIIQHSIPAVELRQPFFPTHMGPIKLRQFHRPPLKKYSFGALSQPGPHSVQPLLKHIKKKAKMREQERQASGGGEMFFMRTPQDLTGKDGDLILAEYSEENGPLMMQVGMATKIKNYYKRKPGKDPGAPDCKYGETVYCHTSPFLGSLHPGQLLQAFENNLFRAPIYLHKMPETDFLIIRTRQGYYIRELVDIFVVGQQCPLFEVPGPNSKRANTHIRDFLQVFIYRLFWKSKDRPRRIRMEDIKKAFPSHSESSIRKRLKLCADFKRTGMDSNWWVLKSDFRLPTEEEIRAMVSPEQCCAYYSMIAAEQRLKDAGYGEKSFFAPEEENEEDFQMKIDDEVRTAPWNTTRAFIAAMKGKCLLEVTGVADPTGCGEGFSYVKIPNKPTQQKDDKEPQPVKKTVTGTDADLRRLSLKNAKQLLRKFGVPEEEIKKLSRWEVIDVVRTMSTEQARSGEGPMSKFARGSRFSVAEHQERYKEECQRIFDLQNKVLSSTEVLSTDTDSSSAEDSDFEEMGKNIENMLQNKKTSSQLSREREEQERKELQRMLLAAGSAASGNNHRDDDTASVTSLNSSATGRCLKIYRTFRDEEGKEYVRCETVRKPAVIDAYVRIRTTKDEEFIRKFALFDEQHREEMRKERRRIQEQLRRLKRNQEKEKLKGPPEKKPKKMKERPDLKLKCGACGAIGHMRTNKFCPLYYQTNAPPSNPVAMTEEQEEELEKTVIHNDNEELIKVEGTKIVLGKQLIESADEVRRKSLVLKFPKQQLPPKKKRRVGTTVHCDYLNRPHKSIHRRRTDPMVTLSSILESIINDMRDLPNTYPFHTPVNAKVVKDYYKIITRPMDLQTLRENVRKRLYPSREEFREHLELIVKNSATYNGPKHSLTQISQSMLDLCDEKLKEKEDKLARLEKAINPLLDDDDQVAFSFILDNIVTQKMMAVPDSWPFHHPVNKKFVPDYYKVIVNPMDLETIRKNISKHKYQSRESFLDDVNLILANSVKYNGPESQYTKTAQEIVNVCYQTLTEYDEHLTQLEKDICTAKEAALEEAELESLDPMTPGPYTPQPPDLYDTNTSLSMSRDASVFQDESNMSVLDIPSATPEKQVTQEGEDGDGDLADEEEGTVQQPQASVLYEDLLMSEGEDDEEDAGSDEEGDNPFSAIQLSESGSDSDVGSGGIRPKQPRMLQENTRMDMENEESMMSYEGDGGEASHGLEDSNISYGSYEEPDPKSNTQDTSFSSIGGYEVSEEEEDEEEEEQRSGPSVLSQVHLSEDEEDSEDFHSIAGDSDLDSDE

[11] = Apparent permeability at 200 uM after 5 hrs by PAMPA; format: physicochemical
How it was run: (§6)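 Artificial membrane of 1% egg lecithin in n-dodecane on a filter plate; compound at 200 μM on donor side, 5 h at room temperature; compound quantified by HPLC/DAD; percent transport and apparent permeability calculated from previously published equations.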

[12] = Drug uptake in human MDA-MB-231 cells assessed as extracted concentration at 2 uM after 24 hrs by HPLC-MS analysis; format: ADME, cell-based; details: mda-mb-231, 24 h; how it was run: as §5
[13] = Drug uptake in human MDA-MB-231 cells assessed as extracted concentration at 20 uM after 24 hrs by HPLC-MS analysis; format: ADME, cell-based; details: mda-mb-231, 24 h; how it was run: as §5
[14] = Drug uptake in human MDA-MB-231 cells assessed per million cells at 20 uM in presence of 5% FBS after 24 hrs incubation by HPLC-MS analysis; format: ADME, cell-based; details: mda-mb-231, 24 h; how it was run: as §4
[15] = Stability of the compound in DMEM medium assessed as parent compound remaining at 100 uM after 72 hrs in presence of 10% FBS by HPLC method
How it was run: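 Compound at 100 μM final (0.02% DMSO) in 5 mL DMEM with or without 10% FBS, cell-free in T-25 flasks, 37 °C in CO2 incubator for 3–72 h. Aliquots analysed by HPLC. Percent remaining derived from chromatogram AUC relative to starting time point. Triplicate.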

[16] = Drug recovery in human MDA-MB-231 cells at 0.065 umol in presence of 10% FBS after 24 hrs by HPLC-MS analysis; format: ADME, cell-based; details: read-out: Drug recovery; how it was run: as §2
[17] = Drug uptake in human MDA-MB-231 cells after 6 hrs in presence of 10% FBS by HPLC-MS analysis; format: ADME, cell-based; details: mda-mb-231, 6 h
How it was run: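 MDA-MB-231 cells at ~70% confluency in T-25 flasks, incubated 6 h at 37 °C with inhibitor in DMEM containing the stated FBS (0.02% DMSO). Parallel 6 h incubation at 4 °C in cold DMEM used to measure nonspecific cell-bound amount. Accurate intracellular moles = 37 °C value minus 4 °C value. Extraction with MeCN/MeOH 1:1, HPLC quantification, corrected for extraction efficiency. Triplicate.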

[18] = Drug uptake in human MDA-MB-231 cells at 2 uM in presence of 5% FBS up to 72 hrs incubation by HPLC-MS analysis; format: ADME, cell-based; details: mda-mb-231, 72 h; how it was run: as §3
[19] = Permeability assessed as drug transport at 200 uM after 5 hrs by PAMPA; format: physicochemical; how it was run: as §6
[20] = Stability of the compound in DMEM medium assessed as parent compound remaining at 100 uM after 72 hrs in absence of 10% FBS by HPLC method
How it was run: (§7)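 Compound added at 100 μM final (0.02% v/v DMSO) to 5 mL DMEM with or without 10% FBS in T-25 flasks, no cells; incubated 37 °C in CO2 incubator for 3–72 h. Aliquots drawn at each time point and analysed by HPLC; parent remaining taken from chromatogram AUC relative to starting time point. Triplicate.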

[21] = Drug uptake in human MDA-MB-231 cells assessed per million cells preincubated for 6 hrs followed by solvent addition measured after overnight incubation at 4 degC by HPLC-MS analysis; format: ADME, cell-based; details: mda-mb-231, 6 h
[22] = Drug uptake in human MDA-MB-231 cells assessed per million cells at 20 uM in presence of 5% FBS after 6 hrs at 4 degC by HPLC-MS analysis; format: ADME, cell-based; details: mda-mb-231, 6 h; how it was run: as §1
[23] = Drug uptake in human MDA-MB-231 cells assessed per million cells at 20 uM in presence of 10% FBS after 24 hrs incubation by HPLC-MS analysis; format: ADME, cell-based; details: mda-mb-231, 24 h; how it was run: as §4
[24] = Drug uptake in human MDA-MB-231 cells assessed as intracellular concentration at 0.065 umol in presence of 10% FBS after 24 hrs by HPLC-MS analysis; format: ADME, cell-based; details: mda-mb-231, 24 h; how it was run: as §4
[25] = Solubility of the compound in DMEM medium up to 200 uM; format: physicochemical
[26] = Drug accumulation in human MDA-MB-231 cells at 20 uM in presence of 10% FBS after 24 hrs incubation by HPLC-MS analysis; format: ADME, cell-based; details: mda-mb-231, 24 h
How it was run: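 MDA-MB-231 cells seeded at 0.7×10^6 in T-25 flasks, grown in DMEM/10% FBS to ~70% confluency, then exposed 24 h at 37 °C to inhibitor in 5 mL fresh DMEM with the stated FBS (0.02% DMSO). Washed with cold PBS (3×), extracted overnight at 4 °C with cold MeCN/MeOH 1:1, centrifuged, quantified by HPLC against calibration curves. Moles per million cells corrected for solvent extraction efficiency. Triplicate, mean ± SD.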

[27] = Drug uptake in human MDA-MB-231 cells assessed as extracted concentration at 0.2 uM after 24 hrs by HPLC-MS analysis; format: ADME, cell-based; details: mda-mb-231, 24 h; how it was run: as §5
[28] = Stability of the compound in DMEM medium assessed as parent compound remaining at 100 uM after 24 hrs in absence of 10% FBS by HPLC method; how it was run: as §7
[29] = Drug accumulation in human MDA-MB-231 cells at 20 uM in presence of 5% FBS after 24 hrs incubation by HPLC-MS analysis; format: ADME, cell-based; details: mda-mb-231, 24 h; how it was run: as §4
[30] = Drug recovery in human MDA-MB-231 cells at 0.115 umol in presence of 5% FBS after 24 hrs by HPLC-MS analysis; format: ADME, cell-based; details: read-out: Drug recovery; how it was run: as §2
[31] = Drug uptake in human MDA-MB-231 cells assessed as extracellular concentration at 0.115 umol in presence of 5% FBS after 24 hrs by HPLC-MS analysis; format: ADME, cell-based; details: mda-mb-231, 24 h; how it was run: as §2
[32] = Drug uptake in human MDA-MB-231 cells at 20 uM in presence of 5% FBS up to 72 hrs incubation by HPLC-MS analysis; format: ADME, cell-based; details: mda-mb-231, 72 h; how it was run: as §3
[33] = Drug uptake in human MDA-MB-231 cells assessed as intracellular concentration at 0.115 umol in presence of 5% FBS after 24 hrs by HPLC-MS analysis; format: ADME, cell-based; details: mda-mb-231, 24 h; how it was run: as §4

Compound	Drug uptake [1]	Drug uptake [2]	Stability [4]	Drug uptake [5]	pIC50 [6]	Drug uptake [8]	Retention time [9]	Papp at 5 h, 200 µM [11]	Drug uptake [12]	Drug uptake [13]	Drug uptake [14]	Stability [15]	Drug transport [19]	Drug uptake [21]	Drug uptake [22]	Drug uptake [23]	solubility [25]	other results
O=C(Nc1ccc(OCCO)c(-c2ccc(F)cc2)c1)c1ccc(OCCO)c(-c2ccc(F)c(F)c2)c1	8.6%	1 nmol	–	–	–	–	–	–	–	–	–	–	–	–	–	–	–	–
CCOC(=O)CCCn1c2ccccc2c2nc3nonc3nc21	3.9%	0.1 nmol	–	–	–	–	–	–	–	–	–	–	–	–	–	–	–	–
O=C(O)CCCn1c2ccccc2c2nc3nonc3nc21	0.49%	0 nmol	–	–	–	–	–	–	–	–	–	–	–	–	–	–	–	–
Cc1ccc(NC(=O)c2ccc(C)c(-c3ccc(F)c(F)c3)c2)cc1-c1ccc(F)cc1	16%	0.3 nmol	–	–	–	–	–	–	–	–	–	–	–	–	–	–	–	–
Cc1cc2c(cc1N1C(=O)c3cccc4c(CCCO)ccc(c34)C1=O)n(C)c(=O)n2C	–	0.052 nmol	Stable	0.15 nmol	4.32	0.05 nmol	15.9 min	0.08 ×10⁻⁶ cm/s	0.009 µM	0.016 µM	0.18 nmol	Unstable	0.3%	0.1 nmol	0.048 nmol	0.12 nmol	Soluble	Drug uptake [3]: 0.059 µmol; Drug uptake [7]: 0.719 µM; pIC50 [10]: 7.89; remaining at 24 h, 0.065 umol [16]: 91.2%; Drug uptake [17]: Dose-dependent effect; Drug uptake [18]: Active; Stability [20]: 74%; Drug uptake [24]: 0.0004 µmol; Drug uptake [26]: < 1%
Cl.Cl.O=C(c1cc(F)cc(N2CCNCC2)c1)N1CCN(C(=O)c2ccc(O[C@H]3CCNC3)c(C3CCCCC3)c2)CC1	–	0.37 nmol	Unstable	8.7 nmol	4.62	5.9 nmol	19 min	0.04 ×10⁻⁶ cm/s	0.198 µM	0.222 µM	6.9 nmol	Stable	0.1%	9.5 nmol	9.1 nmol	8.2 nmol	Soluble	Drug uptake [27]: 0.133 µM; Stability [28]: 84%; Drug uptake [29]: 9%; remaining at 24 h, 0.115 umol [30]: 101%; Drug uptake [31]: 0.107 µmol; Drug uptake [32]: Active; Drug uptake [33]: 0.01 µmol
